In ChEMBL document CHEMBL3272259, “Nitroimidazoles with antibacterial activity against Neisseria gonorrhoeae” (1977):
≈ marks a conversion by molar mass, not a printed value. Calls of active or inactive are those of the source. The rule behind the calls is not given here.

Legend:
Pentatrichomonas hominis = assay: Antibacterial activity against Pentatrichomonas hominis ATCC 30000 after 48 hrs by ten-fold serial dilution method; assay type: functional; conditions: ATCC 30000, 48 h
Summary of the method: (§1)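 Trichomonads were cultured in Diamond medium with 5% serum and incubated 48 h at 37 °C. Cultures were examined microscopically for motile cells, and the MIC (µg/mL) is the lowest concentration giving no motile organisms.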

Trichomonas vaginalis = assay: Antibacterial activity against Trichomonas vaginalis ATCC 30001 after 48 hrs by ten-fold serial dilution method; assay type: functional; conditions: ATCC 30001, 48 h; summary of the method: as §1
Candida albicans = assay: Antifungal activity against Candida albicans; assay type: functional, organism-based
Tritrichomonas foetus = assay: Antibacterial activity against Tritrichomonas foetus 1002-96-27 after 48 hrs by ten-fold serial dilution method; assay type: functional; conditions: 1002-96-27, 48 h; summary of the method: as §1
Neisseria gonorrhoeae = assay: Antibacterial activity against Neisseria gonorrhoeae ATCC 19424 after 48 hrs by ten-fold serial dilution method; assay type: functional; conditions: ATCC 19424, 48 h
Summary of the method: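 Tested on chocolate agar made from GC agar base with hemoglobin and Supplement C, incubated 48 h at 37 °C. Plates were checked visually, and the MIC (µg/mL) is the lowest concentration with no visible growth.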

Bacteroides fragilis = assay: Antibacterial activity against Bacteroides fragilis ATCC 23745 after 24 hrs by ten-fold serial dilution method; assay type: functional; conditions: ATCC 23745, 24 h
Summary of the method: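 Grown in Fluid Thioglycollate Broth and incubated 24 h at 37 °C. Growth was read by eye, and the MIC (µg/mL) is the lowest concentration that prevented visible growth.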

Clostridium perfringens = assay: Antibacterial activity against Clostridium perfringens ATCC 13124 after 24 hrs by ten-fold serial dilution method; assay type: functional; conditions: ATCC 13124, 24 h
Summary of the method: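 Grown in Fluid Thioglycollate Broth and incubated 24 h at 37 °C. Growth was checked by eye after incubation. MIC was taken as the lowest concentration, in μg/mL, that prevented visible growth.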

| SMILES | MIC (Pentatrichomonas hominis) | MIC (Trichomonas vaginalis) | Activity (Candida albicans) | MIC (Tritrichomonas foetus) | MIC (Neisseria gonorrhoeae) | MIC (Bacteroides fragilis) | MIC (Clostridium perfringens) |
| --- | --- | --- | --- | --- | --- | --- | --- |
| Cn1c([N+](=O)[O-])cnc1SCCCCCCCCCCCC(=O)O | 10 µg/mL (≈ 28 µM) | 10 µg/mL (≈ 28 µM) | inactive | 10 µg/mL (≈ 28 µM) | > 100 µg/mL | 100 µg/mL (≈ 280 µM) | > 100 µg/mL |
| Cn1c([N+](=O)[O-])cnc1SCCCCCCCOc1ccccc1[N+](=O)[O-] | 100 µg/mL (≈ 254 µM) | 100 µg/mL (≈ 254 µM) | inactive | 100 µg/mL (≈ 254 µM) | > 100 µg/mL | > 100 µg/mL | > 100 µg/mL |
| Cn1c([N+](=O)[O-])cnc1[S+]([O-])CCC(=O)O (centres undefined) | 10 µg/mL (≈ 40.4 µM) | 10 µg/mL (≈ 40.4 µM) | inactive | 10 µg/mL (≈ 40.4 µM) | > 100 µg/mL | 10 µg/mL (≈ 40.4 µM) | 100 µg/mL (≈ 404 µM) |
| Cn1c([N+](=O)[O-])cnc1[S+]([O-])CCCCCCCOc1ccccc1[N+](=O)[O-] (centres undefined) | 100 µg/mL (≈ 244 µM) | 100 µg/mL (≈ 244 µM) | inactive | 100 µg/mL (≈ 244 µM) | > 100 µg/mL | 100 µg/mL (≈ 244 µM) | > 100 µg/mL |
| Cn1ccnc1SCCOc1ccc(C#N)cc1 |  |  | inactive |  |  |  |  |
| Br.Cn1ccnc1SCCCCOc1ccccc1 | > 100 µg/mL | > 100 µg/mL | inactive | > 100 µg/mL | 100 µg/mL | > 100 µg/mL | > 100 µg/mL |
| Cn1c([N+](=O)[O-])cnc1[S+]([O-])CCOc1ccc(C(=O)O)cc1 (centres undefined) | 100 µg/mL (≈ 295 µM) | 100 µg/mL (≈ 295 µM) | inactive | 100 µg/mL (≈ 295 µM) | 100 µg/mL (≈ 295 µM) | 100 µg/mL (≈ 295 µM) | 100 µg/mL (≈ 295 µM) |
| Cn1c([N+](=O)[O-])cnc1SCCOc1ccc(C#N)cc1 | 1 µg/mL (≈ 3.29 µM) | 1 µg/mL (≈ 3.29 µM) | inactive | 1 µg/mL (≈ 3.29 µM) | 100 µg/mL (≈ 329 µM) |  | 100 µg/mL (≈ 329 µM) |
| CCOC(=O)c1ccc(OCCCCSc2nccn2C)cc1 [listing 1 of 2 here] |  |  | inactive |  |  |  |  |
| Cn1c([N+](=O)[O-])cnc1S(=O)(=O)CCCCC(=O)O | 100 µg/mL (≈ 343 µM) | 100 µg/mL (≈ 343 µM) | inactive | > 100 µg/mL | 100 µg/mL (≈ 343 µM) | 100 µg/mL (≈ 343 µM) | > 100 µg/mL |
| Cn1c([N+](=O)[O-])cnc1SCCCCOc1ccc(C(=O)O)cc1 | 1 µg/mL (≈ 2.85 µM) | 1 µg/mL (≈ 2.85 µM) | inactive | 1 µg/mL (≈ 2.85 µM) | 100 µg/mL (≈ 285 µM) | 10 µg/mL (≈ 28.5 µM) | 10 µg/mL (≈ 28.5 µM) |
| Cn1c([N+](=O)[O-])cnc1SCCCCCCOc1ccc(C(=O)O)cc1 | 1 µg/mL (≈ 2.64 µM) | 1 µg/mL (≈ 2.64 µM) | inactive | 1 µg/mL (≈ 2.64 µM) | 0.1 µg/mL (≈ 0.264 µM) | 1 µg/mL (≈ 2.64 µM) | 10 µg/mL (≈ 26.4 µM) |
| Cn1c([N+](=O)[O-])cnc1SCCOc1ccc(C(=O)O)cc1 [listing 1 of 2 here] | 1 µg/mL (≈ 3.09 µM) | 1 µg/mL (≈ 3.09 µM) |  | 1 µg/mL (≈ 3.09 µM) | 1 µg/mL (≈ 3.09 µM) | 10 µg/mL (≈ 30.9 µM) | 10 µg/mL (≈ 30.9 µM) |
| Cn1c([N+](=O)[O-])cnc1SCCOc1ccc([N+](=O)[O-])cc1 | 1 µg/mL (≈ 3.08 µM) | 10 µg/mL (≈ 30.8 µM) | inactive | 100 µg/mL (≈ 308 µM) | > 100 µg/mL | 100 µg/mL (≈ 308 µM) | 100 µg/mL (≈ 308 µM) |
| Cn1c([N+](=O)[O-])cnc1SCCCCCCCC(=O)O | 1 µg/mL (≈ 3.32 µM) | 1 µg/mL (≈ 3.32 µM) | inactive | 1 µg/mL (≈ 3.32 µM) | 0.1 µg/mL (≈ 0.332 µM) | 10 µg/mL (≈ 33.2 µM) | 0.1 µg/mL (≈ 0.332 µM) |
| Cn1c([N+](=O)[O-])cnc1SCCCCCCCCCCC(=O)O | 10 µg/mL (≈ 29.1 µM) | 10 µg/mL (≈ 29.1 µM) | inactive | 10 µg/mL (≈ 29.1 µM) | 0.1 µg/mL (≈ 0.291 µM) | 10 µg/mL (≈ 29.1 µM) | 10 µg/mL (≈ 29.1 µM) |
| COC(=O)CCCCCCCCCCSc1ncc([N+](=O)[O-])n1C | > 100 µg/mL | > 100 µg/mL | inactive | > 100 µg/mL | > 100 µg/mL | > 100 µg/mL | > 100 µg/mL |
| Br.CCOC(=O)c1ccc(OCCCCSc2nccn2C)cc1 | 100 µg/mL | 100 µg/mL |  | 100 µg/mL | > 100 µg/mL | > 100 µg/mL | > 100 µg/mL |
| Br.Cn1ccnc1SCCOc1ccc(C#N)cc1 | > 100 µg/mL | > 100 µg/mL |  | > 100 µg/mL | > 100 µg/mL | > 100 µg/mL | > 100 µg/mL |
| CCOC(=O)c1ccc(OCCCCSc2nccn2C)cc1 [listing 2 of 2 here] | > 100 µg/mL | > 100 µg/mL |  | > 100 µg/mL | > 100 µg/mL | > 100 µg/mL | > 100 µg/mL |
| Cn1c([N+](=O)[O-])cnc1SCCOc1ccc(C(=O)O)cc1 [listing 2 of 2 here] |  |  | inactive |  |  |  |  |
